Measured values reported in ChEMBL document CHEMBL3414486, “Synthesis of heterocycle-modified betulinic acid derivatives as antitumor agents” (Eur J Med Chem, 2015).
Activity calls are given as the source filed them. No cut-off for these calls is given here.

Assays:
[1] = Cytotoxicity against human HCT116 cells assessed as growth inhibition after 96 hrs by SRB assay; type: functional, cell-based; conditions: HCT-116, 96 h
In short: (§1)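 SRB viability assay. Cells are seeded for 24 h, then exposed for 96 h to a concentration series from 20 mM DMSO stocks, with a DMSO control. Cells are fixed in 50% TCA (2 h, 4 °C), stained with 0.4% SRB for 10 min and washed with 1% acetic acid. Bound dye is dissolved in 10 mM Tris base and read at 515 nm. IC50 is averaged from at least 3 independent experiments. SI is IC50 in HAF divided by IC50 in the cancer line.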

[2] = system: HT-29; assay: Cytotoxicity against human HT-29 cells assessed as growth inhibition after 96 hrs by SRB assay; type: functional, cell-based; conditions: HT-29, 96 h; in short: as §1
[3] = Cytotoxicity against human PC3 cells assessed as growth inhibition after 96 hrs by SRB assay; type: functional, cell-based; conditions: PC-3, 96 h; in short: as §1
[4] = system: DU-145; assay: Cytotoxicity against human DU145 cells assessed as growth inhibition after 96 hrs by SRB assay; type: functional, cell-based; conditions: DU-145, 96 h; in short: as §1
[5] = system: MDA-MB-231; assay: Cytotoxicity against human MDA-MB-231 cells assessed as growth inhibition after 96 hrs by SRB assay; type: functional, cell-based; conditions: MDA-MB-231, 96 h; in short: as §1
[6] = system: 4T1; assay: Cytotoxicity against mouse 4T1 cells assessed as growth inhibition after 96 hrs by SRB assay; type: functional, cell-based; conditions: 4T1, 96 h; in short: as §1
[7] = system: T47D; assay: Cytotoxicity against human T47D cells assessed as growth inhibition after 96 hrs by SRB assay; type: functional, cell-based; in short: as §1
[8] = system: MCF7; assay: Cytotoxicity against human MCF7 cells assessed as growth inhibition after 96 hrs by SRB assay; type: functional, cell-based; conditions: MCF7, 96 h; in short: as §1
[9] = Cytotoxicity against human MCF7/ADR cells assessed as growth inhibition after 96 hrs by SRB assay; type: functional, cell-based; conditions: NCI/ADR-RES; in short: as §1
[10] = Cytotoxicity against HAF assessed as growth inhibition after 96 hrs by SRB assay; conditions: Homo sapiens; in short: as §1
[11] = system: NCI/ADR-RES; assay: Selectivity index, ratio of IC50 for HAF to IC50 for human MCF7/ADR cells; in short: as §1
[12] = system: MDA-MB-231; assay: Induction of apoptosis in human MDA-MB-231 cells assessed as early apoptotic cells at 5 uM after 24 hrs by annexin V-FITC/propidium iodide staining-based flow cytometric analysis (reference value: 0.59%); type: functional
[13] = system: MDA-MB-231; assay: Induction of apoptosis in human MDA-MB-231 cells assessed as late apoptotic cells at 5 uM after 24 hrs by annexin V-FITC/propidium iodide staining-based flow cytometric analysis (reference value: 2.4%); type: functional
[14] = system: MCF7; assay: Induction of apoptosis in human MCF7 cells assessed as early apoptotic cells at 20 uM after 24 hrs by annexin V-FITC/propidium iodide staining-based flow cytometric analysis (reference value: 0.74%); type: functional
[15] = system: MCF7; assay: Induction of apoptosis in human MCF7 cells assessed as late apoptotic cells at 20 uM after 24 hrs by annexin V-FITC/propidium iodide staining-based flow cytometric analysis (reference value: 0.84%); type: functional
[16] = system: NCI/ADR-RES; assay: Induction of apoptosis in human MCF7/ADR cells assessed as early apoptotic cells at 20 uM after 24 hrs by annexin V-FITC/propidium iodide staining-based flow cytometric analysis (reference value: 0.67%); type: functional
[17] = system: NCI/ADR-RES; assay: Induction of apoptosis in human MCF7/ADR cells assessed as late apoptotic cells at 20 uM after 24 hrs by annexin V-FITC/propidium iodide staining-based flow cytometric analysis (reference value: 1.48%); type: functional
[18] = system: HT-29; assay: Selectivity index, ratio of IC50 for HAF to IC50 for human HT-29 cells; in short: as §1
[19] = system: PC-3; assay: Selectivity index, ratio of IC50 for HAF to IC50 for human PC3 cells; in short: as §1
[20] = system: DU-145; assay: Selectivity index, ratio of IC50 for HAF to IC50 for human DU145 cells; in short: as §1
[21] = Selectivity index, ratio of IC50 for HAF to IC50 for human MDA-MB-231 cells; in short: as §1
[22] = system: 4T1; assay: Selectivity index, ratio of IC50 for HAF to IC50 for mouse 4T1 cells; in short: as §1
[23] = system: T47D; assay: Selectivity index, ratio of IC50 for HAF to IC50 for human T47D cells; in short: as §1
[24] = system: MCF7; assay: Selectivity index, ratio of IC50 for HAF to IC50 for human MCF7 cells; in short: as §1
[25] = system: HCT-116; assay: Selectivity index, ratio of IC50 for HAF to IC50 for human HCT116 cells; in short: as §1
[26] = system: MDA-MB-231; assay: Antimetastatic activity against human MDA-MB-231 cells at 2.5 to 10 uM after 12 hrs by transwell assay; type: functional, cell-based
[27] = system: MCF7; assay: Induction of apoptosis in human MCF7 cells assessed as early apoptotic cells at 80 uM after 24 hrs by annexin V-FITC/propidium iodide staining-based flow cytometric analysis (reference value: 0.74%); type: functional
[28] = system: MCF7; assay: Induction of apoptosis in human MCF7 cells assessed as late apoptotic cells at 80 uM after 24 hrs by annexin V-FITC/propidium iodide staining-based flow cytometric analysis (reference value: 0.84%); type: functional
[29] = system: NCI/ADR-RES; assay: Induction of apoptosis in human MCF7/ADR cells assessed as early apoptotic cells at 80 uM after 24 hrs by annexin V-FITC/propidium iodide staining-based flow cytometric analysis (reference value: 0.67%); type: functional
[30] = system: NCI/ADR-RES; assay: Induction of apoptosis in human MCF7/ADR cells assessed as late apoptotic cells at 80 uM after 24 hrs by annexin V-FITC/propidium iodide staining-based flow cytometric analysis (reference value: 1.48%); type: functional
[31] = system: MDA-MB-231; assay: Antimetastatic activity against human MDA-MB-231 cells at 10 to 50 uM after 12 hrs by transwell assay relative to control; type: functional, cell-based
In short: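 Transwell migration: 8 × 10^4 MDA-MB-231 cells in serum-free medium in the upper chamber, with 10% FBS medium below. Compound added to both chambers, then 12 h migration. Non-migrated cells swabbed off. Migrated cells fixed in 4% paraformaldehyde for 30 min, stained with 0.1% crystal violet for 5 min, and counted in 5 random fields. Inhibition normalized to untreated control migration.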

[32] = system: MDA-MB-231; assay: Induction of apoptosis in human MDA-MB-231 cells assessed as late apoptotic cells at 80 uM after 24 hrs by annexin V-FITC/propidium iodide staining-based flow cytometric analysis (reference value: 2.4%)
[33] = system: MDA-MB-231; assay: Induction of apoptosis in human MDA-MB-231 cells assessed as early apoptotic cells at 80 uM after 24 hrs by annexin V-FITC/propidium iodide staining-based flow cytometric analysis (reference value: 0.59%)
[34] = system: MCF7; assay: Induction of apoptosis in human MCF7 cells assessed as early apoptotic cells at 1 uM after 24 hrs by annexin V-FITC/propidium iodide staining-based flow cytometric analysis (reference value: 0.74%); type: functional
[35] = system: MCF7; assay: Induction of apoptosis in human MCF7 cells assessed as late apoptotic cells at 1 uM after 24 hrs by annexin V-FITC/propidium iodide staining-based flow cytometric analysis (reference value: 0.84%); type: functional
[36] = system: NCI/ADR-RES; assay: Induction of apoptosis in human MCF7/ADR cells assessed as early apoptotic cells at 1 uM after 24 hrs by annexin V-FITC/propidium iodide staining-based flow cytometric analysis (reference value: 0.67%); type: functional
[37] = system: NCI/ADR-RES; assay: Induction of apoptosis in human MCF7/ADR cells assessed as late apoptotic cells at 1 uM after 24 hrs by annexin V-FITC/propidium iodide staining-based flow cytometric analysis (reference value: 1.48%); type: functional

SMILES | IC50 [1] [µM] | IC50 [2] [µM] | IC50 [3] [µM] | IC50 [4] [µM] | IC50 [5] [µM] | IC50 [6] [µM] | IC50 [7] [µM] | IC50 [8] [µM] | IC50 [9] [µM] | IC50 [10] [µM] | Ratio IC50 [11] | Ratio IC50 [18] | Ratio IC50 [19] | Ratio IC50 [20] | Ratio IC50 [21] | Ratio IC50 [22] | Ratio IC50 [23] | Ratio IC50 [24] | Ratio IC50 [25] | other results
C=C(C)[C@@H]1CC[C@]2(C(=O)O)CC[C@]3(C)[C@H](CC[C@@H]4[C@@]5(C)CC[C@H](NC(=O)C6CCNCC6)C(C)(C)[C@@H]5CC[C@]43C)[C@@H]12 | 1.11 | 0.97 | 1.11 | 2.45 | 1.01 | 1.77 | 1.4 | 0.54 | 0.33 | 4.45 | 13.5 | 4.6 | 4 | 1.8 | 4.4 | 2.5 | 3.2 | 8.2 | 4 | Activity [12]: 5.56%; Activity [13]: 25.87%; Activity [14]: 16.17%; Activity [15]: 4.15%; Activity [16]: 12.81%; Activity [17]: 6.35%; Activity [26]: Active
C=C(C)[C@@H]1CC[C@]2(C(=O)O)CC[C@]3(C)[C@H](CC[C@@H]4[C@@]5(C)CC[C@H](O)C(C)(C)[C@@H]5CC[C@]43C)[C@@H]12 [BETULINIC ACID] | 22.1 | 17.3 | 27.5 | 36.2 | 34.6 | 14 | 15.6 | 22.6 | 38.5 | 34.5 | 0.9 | 2 | 1.3 | 0.9 | 1 | 2.5 | 2.2 | 1.5 | 1.6 | Activity [27]: 16.58%; Activity [28]: 1.3%; Activity [29]: 4.6%; Activity [30]: 2.64%; Activity [31]: Active; Activity [32]: 27.58%; Activity [33]: 1.94%
CC(=O)O[C@@]12CO[C@@H]1C[C@H](O)[C@@]1(C)C(=O)[C@H](O)C3=C(C)[C@@H](OC(=O)[C@H](O)[C@@H](NC(=O)OC(C)(C)C)c4ccccc4)C[C@@](O)([C@@H](OC(=O)c4ccccc4)[C@H]21)C3(C)C.O.O.O [DOCETAXEL] |  |  |  |  |  |  |  | 0.005 | 5.18 |  |  |  |  |  |  |  |  |  |  | Activity [34]: 5.61%; Activity [35]: 10.63%; Activity [36]: 1.38%; Activity [37]: 1.58%
